Test results from ChEMBL document CHEMBL1140653, “Cytostatic activity of novel 4'-aminochalcone-based imides” (Bioorg Med Chem Lett, 2007).
pIC50: −log10 of the molar value.

Columns and labels:
[1] = tested on: L1210; assay: Cytotoxicity against mouse L1210 cells; type: functional, cell-based
[2] = Cytotoxicity against human Molt4/C8 cells; type: functional, cell-based; settings: MOLT-4
[3] = tested on: CCRF-CEM; assay: Cytotoxicity against human CEM cells; type: functional, cell-based
[4] = tested on: Mus musculus; assay: Mortality in mouse at 300 mg/kg, ip after 4 hrs; type: ADME, organism-based; design: dose 300 mg/kg, route intraperitoneal; settings: in vivo
Procedure, shortened: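 Mice dosed intraperitoneally at 30, 100 and 300 mg/kg; animals observed for death at 0.5 and 4 h after injection as part of a short-term toxicity screen.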

[5] = tested on: Mus musculus; assay: Neurotoxicity in mouse at 300 mg/kg, ip after 4 hrs by rotating rod method; type: toxicity, organism-based; design: dose 300 mg/kg, route intraperitoneal; settings: in vivo
Procedure, shortened: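 Intraperitoneal dosing in mice at 30, 100 and 300 mg/kg. Neurological deficit was scored by the rotating rod procedure at 0.5 and 4 h, with observation for other pathological signs. Results were recorded as animals showing neurotoxicity over total animals at each dose.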

| SMILES | pIC50 [1] | pIC50 [2] | pIC50 [3] | Activity [4] | Activity [5] |
| --- | --- | --- | --- | --- | --- |
| COc1ccc(/C=C/C(=O)c2ccc(N3C(=O)C=CC3=O)cc2)cc1OC | 3.80 | 3.69 | 3.66 |  |  |
| O=C(O)c1ccc(/C=C/C(=O)c2ccc(N3C(=O)C=CC3=O)cc2)cc1 | 3.87 | 3.75 | 3.88 | Toxic | Toxic |
| O=C(/C=C/c1ccc2c(c1)OCO2)c1ccc(N2C(=O)C=CC2=O)cc1 | 3.80 | 3.67 | 3.59 |  |  |
| O=C(/C=C/c1ccc(Cl)c(Cl)c1)c1ccc(N2C(=O)C=CC2=O)cc1 | 5.19 | 5.06 | 5.11 |  |  |
| Cc1ccc(/C=C/C(=O)c2ccc(N3C(=O)C=CC3=O)cc2)cc1 | 5.82 | 5.62 | 5.39 |  |  |
| COc1ccc(/C=C/C(=O)c2ccc(N3C(=O)C=CC3=O)cc2)cc1 | 5.01 | 5.10 | 5.08 |  | Non-toxic |
| O=C(/C=C/c1ccc([N+](=O)[O-])cc1)c1ccc(N2C(=O)C=CC2=O)cc1 | < 3.30 | < 3.30 | < 3.30 |  |  |
| O=C(/C=C/c1ccc(Cl)cc1)c1ccc(N2C(=O)C=CC2=O)cc1 | 5.14 | 5.12 | 5.12 |  |  |
| O=C(/C=C/c1ccccc1)c1ccc(N2C(=O)C=CC2=O)cc1 | 5.07 | 5.02 | 5.01 |  |  |
